# According to ChEMBL document CHEMBL4689842, “EUbOPEN Chemogenomics Library wave 1” (2021):
# Test system: Fibroblast
# Assay: Multiplex assay against human fibroblast
# Assay type: toxicity, cell-based
# Outline: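 Cells stained live at seeding with Hoechst33342, BioTracker Green Microtubule Cytoskeleton Dye, MitoTracker Red and Annexin V Alexa Fluor 680 were imaged on a CQ1 microscope at 37°C and 5% CO2 after compound addition. Their classification by CellPathfinder machine-learning gating ran from Hoechst high-intensity objects versus normal cells, to healthy, pyknosed or fragmented nuclei among normal cells, to mitotic or apoptotic among pyknosed cells. Tubulin, mitochondrial-mass and membrane-permeability phenotypes are per cents of healthy-nucleus cells.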
# [1] = 12 h, 1 µM, compound concentration 1 uM, replicate 1
# [2] = 12 h, 1 µM, compound concentration 1 uM, replicate 2
# [3] = 12 h, 10 µM, compound concentration 10 uM, replicate 1
# [4] = 12 h, 10 µM, compound concentration 10 uM, replicate 2
# [5] = 24 h, 1 µM, compound concentration 1 uM, replicate 1
# [6] = 24 h, 1 µM, compound concentration 1 uM, replicate 2
# [7] = 24 h, 10 µM, compound concentration 10 uM, replicate 1
# [8] = 24 h, 10 µM, compound concentration 10 uM, replicate 2
# [9] = 48 h, 1 µM, compound concentration 1 uM, replicate 1
# [10] = 48 h, 1 µM, compound concentration 1 uM, replicate 2
# [11] = 48 h, 10 µM, compound concentration 10 uM, replicate 1
# [12] = 48 h, 10 µM, compound concentration 10 uM, replicate 2
compound,measurement,setting,value
CCCCCNC(=N)N/N=C/c1c[nH]c2ccc(OC)cc12.O=C(O)/C=C\C(=O)O [TEGASEROD MALEATE],Population Apoptotic (%),[1],65%
same,Population Fragmented Nuclei (%),[1],25%
same,Population Healthy Nuclei (%),[1],47%
same,Population Hoechst High Intensity Objects (%),[1],8%
same,Population Membrane Permeable-Phenotype (%),[1],10%
same,Population Mitochondria Different-Phenotype (%),[1],0%
same,Population Mitotic Cells (%),[1],34%
same,Population Normal (%),[1],91%
same,Population Pyknosed Nuclei (%),[1],27%
same,Population Tubulin-Different-Phenotype (%),[1],22%
same,Total Cell Count,[1],114
same,Population Apoptotic (%),[2],20%
same,Population Fragmented Nuclei (%),[2],12%
same,Population Healthy Nuclei (%),[2],79%
same,Population Hoechst High Intensity Objects (%),[2],3%
same,Population Membrane Permeable-Phenotype (%),[2],4%
same,Population Mitochondria Different-Phenotype (%),[2],22%
same,Population Mitotic Cells (%),[2],80%
same,Population Normal (%),[2],96%
same,Population Pyknosed Nuclei (%),[2],8%
same,Population Tubulin-Different-Phenotype (%),[2],14%
same,Total Cell Count,[2],74
same,Population Apoptotic (%),[3],50%
same,Population Fragmented Nuclei (%),[3],34%
same,Population Healthy Nuclei (%),[3],12%
same,Population Hoechst High Intensity Objects (%),[3],20%
same,Population Membrane Permeable-Phenotype (%),[3],6%
same,Population Mitochondria Different-Phenotype (%),[3],50%
same,Population Mitotic Cells (%),[3],49%
same,Population Normal (%),[3],80%
same,Population Pyknosed Nuclei (%),[3],52%
same,Population Tubulin-Different-Phenotype (%),[3],62%
same,Total Cell Count,[3],155
same,Population Apoptotic (%),[4],100%
same,Population Fragmented Nuclei (%),[4],22%
same,Population Healthy Nuclei (%),[4],3%
same,Population Hoechst High Intensity Objects (%),[4],35%
same,Population Membrane Permeable-Phenotype (%),[4],100%
same,Population Mitochondria Different-Phenotype (%),[4],100%
same,Population Mitotic Cells (%),[4],0%
same,Population Normal (%),[4],64%
same,Population Pyknosed Nuclei (%),[4],73%
same,Population Tubulin-Different-Phenotype (%),[4],100%
same,Total Cell Count,[4],64
same,Population Apoptotic (%),[5],52%
same,Population Fragmented Nuclei (%),[5],24%
same,Population Healthy Nuclei (%),[5],56%
same,Population Hoechst High Intensity Objects (%),[5],10%
same,Population Membrane Permeable-Phenotype (%),[5],15%
same,Population Mitochondria Different-Phenotype (%),[5],1%
same,Population Mitotic Cells (%),[5],47%
same,Population Normal (%),[5],90%
same,Population Pyknosed Nuclei (%),[5],18%
same,Population Tubulin-Different-Phenotype (%),[5],35%
same,Total Cell Count,[5],100
same,Population Apoptotic (%),[6],87%
same,Population Fragmented Nuclei (%),[6],10%
same,Population Healthy Nuclei (%),[6],77%
same,Population Hoechst High Intensity Objects (%),[6],5%
same,Population Membrane Permeable-Phenotype (%),[6],5%
same,Population Mitochondria Different-Phenotype (%),[6],21%
same,Population Mitotic Cells (%),[6],12%
same,Population Normal (%),[6],94%
same,Population Pyknosed Nuclei (%),[6],12%
same,Population Tubulin-Different-Phenotype (%),[6],7%
same,Total Cell Count,[6],89
same,Population Apoptotic (%),[7],74%
same,Population Fragmented Nuclei (%),[7],39%
same,Population Healthy Nuclei (%),[7],7%
same,Population Hoechst High Intensity Objects (%),[7],18%
same,Population Membrane Permeable-Phenotype (%),[7],12%
same,Population Mitochondria Different-Phenotype (%),[7],37%
same,Population Mitotic Cells (%),[7],25%
same,Population Normal (%),[7],81%
same,Population Pyknosed Nuclei (%),[7],53%
same,Population Tubulin-Different-Phenotype (%),[7],75%
same,Total Cell Count,[7],133
same,Population Apoptotic (%),[8],100%
same,Population Fragmented Nuclei (%),[8],44%
same,Population Healthy Nuclei (%),[8],26%
same,Population Hoechst High Intensity Objects (%),[8],39%
same,Population Membrane Permeable-Phenotype (%),[8],100%
same,Population Mitochondria Different-Phenotype (%),[8],100%
same,Population Mitotic Cells (%),[8],0%
same,Population Normal (%),[8],60%
same,Population Pyknosed Nuclei (%),[8],28%
same,Population Tubulin-Different-Phenotype (%),[8],100%
same,Total Cell Count,[8],70
same,Population Apoptotic (%),[9],50%
same,Population Fragmented Nuclei (%),[9],37%
same,Population Healthy Nuclei (%),[9],58%
same,Population Hoechst High Intensity Objects (%),[9],15%
same,Population Membrane Permeable-Phenotype (%),[9],10%
same,Population Mitochondria Different-Phenotype (%),[9],1%
same,Population Mitotic Cells (%),[9],50%
same,Population Normal (%),[9],84%
same,Population Pyknosed Nuclei (%),[9],4%
same,Population Tubulin-Different-Phenotype (%),[9],24%
same,Total Cell Count,[9],115
same,Population Apoptotic (%),[10],66%
same,Population Fragmented Nuclei (%),[10],23%
same,Population Healthy Nuclei (%),[10],72%
same,Population Hoechst High Intensity Objects (%),[10],18%
same,Population Membrane Permeable-Phenotype (%),[10],12%
same,Population Mitochondria Different-Phenotype (%),[10],3%
same,Population Mitotic Cells (%),[10],33%
same,Population Normal (%),[10],81%
same,Population Pyknosed Nuclei (%),[10],3%
same,Population Tubulin-Different-Phenotype (%),[10],44%
same,Total Cell Count,[10],94
same,Population Apoptotic (%),[11],76%
same,Population Fragmented Nuclei (%),[11],48%
same,Population Healthy Nuclei (%),[11],20%
same,Population Hoechst High Intensity Objects (%),[11],33%
same,Population Membrane Permeable-Phenotype (%),[11],17%
same,Population Mitochondria Different-Phenotype (%),[11],23%
same,Population Mitotic Cells (%),[11],23%
same,Population Normal (%),[11],66%
same,Population Pyknosed Nuclei (%),[11],30%
same,Population Tubulin-Different-Phenotype (%),[11],64%
same,Total Cell Count,[11],127
same,Population Apoptotic (%),[12],85%
same,Population Fragmented Nuclei (%),[12],52%
same,Population Healthy Nuclei (%),[12],15%
same,Population Hoechst High Intensity Objects (%),[12],45%
same,Population Membrane Permeable-Phenotype (%),[12],30%
same,Population Mitochondria Different-Phenotype (%),[12],50%
same,Population Mitotic Cells (%),[12],15%
same,Population Normal (%),[12],54%
same,Population Pyknosed Nuclei (%),[12],31%
same,Population Tubulin-Different-Phenotype (%),[12],80%
same,Total Cell Count,[12],115
